In ChEMBL document CHEMBL1129508, “Betulinic acid derivatives: a new class of specific inhibitors of human immunodeficiency virus type 1 entry” (J Med Chem, 1996):
Each block holds one molecule with its values, some of them ahead of it.

How the values were obtained:
CCRF-CEM [1] = assay: (§1) Inhibitory activity against the HIV-1 in CEM cells; type: functional, Homo sapiens
Method in brief: (§2)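 HIV-1-induced cytopathicity in CEM 4 or MT-4 cell cultures was assessed by counting viable cells after MTT (3-(4,5-dimethylthiazol-2-yl)-2,5-diphenyltetrazolium bromide) staining. IC50 is the concentration that inhibits cytopathicity by 50%. For routine testing, the highest concentration was generally 3 µM, because solubility was limited above 10 µM.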

CCRF-CEM [2] = assay: Inhibitory Activity against the HIV-1 in CEM cells; type: functional, Homo sapiens; method in brief: as §2
CCRF-CEM [3] = assay: Inhibitory activity against the HIV-1 in CEM cells; NA= Not active; type: functional, cell-based, Homo sapiens
Method in brief: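 HIV-1-induced cytopathicity assay in CEM 4 cells. Viable cells were counted after MTT (3-(4,5-dimethylthiazol-2-yl)-2,5-diphenyltetrazolium bromide) staining. IC50 is the concentration that inhibits viral cytopathicity by 50%. For routine testing the top concentration was generally 3 µM, because solubility was limited above 10 µM.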

[4] = tested on: Human immunodeficiency virus 1; assay: Inhibitory activity tested against the HIV-1 in MT-4 cells; type: functional, organism-based; conditions: Human immunodeficiency virus 1, MT4; method in brief: as §2
CCRF-CEM [5] = assay: as §1; type: functional, cell-based; conditions: Homo sapiens; method in brief: as §2
MT4 = assay: Inhibitory activity against the HIV-1 in MT-4 cells; type: functional, cell-based; conditions: Homo sapiens; method in brief: as §2
CCRF-CEM [6] = assay: Inhibitory activity against the HIV-1 in CEM cells at 1 uM concentration; type: functional; conditions: Homo sapiens

SMILES: C=C(C)[C@@H]1CC[C@]2(C(=O)NCCC(=O)NCCCCCCC(=O)O)CC[C@]3(C)[C@H](CCC4[C@@]5(C)CC[C@H](O)C(C)(C)[C@@H]5CC[C@]43C)[C@@H]12 (stereo partly drawn)
Inhibition (CCRF-CEM [1]): 20%

SMILES: C=C(C)[C@@H]1CC[C@]2(C(=O)NCCCCCCCCCCCCC(=O)O)CC[C@]3(C)[C@H](CCC4[C@@]5(C)CC[C@H](O)C(C)(C)[C@@H]5CC[C@]43C)[C@@H]12 (stereo partly drawn)
Inhibition (CCRF-CEM [2]): 35%

SMILES: C=C(C)[C@@H]1CC[C@]2(C(=O)NCC(=O)NCCCCCCCC(=O)O)CC[C@]3(C)[C@H](CCC4[C@@]5(C)CC[C@H](O)C(C)(C)[C@@H]5CC[C@]43C)[C@@H]12 (stereo partly drawn)
Inhibition (CCRF-CEM [2]): 30%

SMILES: C=C(C)[C@@H]1CC[C@]2(C(=O)NCCCC(=O)O)CC[C@]3(C)[C@H](CCC4[C@@]5(C)CC[C@H](O)C(C)(C)[C@@H]5CC[C@]43C)[C@@H]12 (stereo partly drawn)
IC50 (CCRF-CEM [3]): Not Active

SMILES: C=C(C)[C@@H]1CC[C@]2(C(=O)NCC(=O)O)CC[C@]3(C)[C@H](CCC4[C@@]5(C)CC[C@H](O)C(C)(C)[C@@H]5CC[C@]43C)[C@@H]12 (stereo partly drawn)
IC50 (CCRF-CEM [3]): Not Active

IC50 (CCRF-CEM [3]): Not Active
SMILES: C=C(C)[C@@H]1CC[C@]2(C(=O)NCCC(=O)O)CC[C@]3(C)[C@H](CC[C@@H]4[C@@]5(C)CC[C@H](O)C(C)(C)[C@@H]5CC[C@]43C)[C@@H]12

IC50 [4]: 4.3 µM | IC50 (CCRF-CEM [5]): 12 µM
SMILES: C=C(C)[C@@H]1CC[C@]2(C(=O)NCCCCCCC(=O)O)CC[C@]3(C)[C@H](CC[C@@H]4[C@@]5(C)CC[C@H](O)C(C)(C)[C@@H]5CC[C@]43C)[C@@H]12

IC50 (CCRF-CEM [5]): 2.3 µM
SMILES: C=C(C)[C@@H]1CC[C@]2(C(=O)NCCCCCC(=O)O)CC[C@]3(C)[C@H](CC[C@@H]4[C@@]5(C)CC[C@H](O)C(C)(C)[C@@H]5CC[C@]43C)[C@@H]12
IC50 (MT4): 2.4 µM

IC50 (CCRF-CEM [5]): 5.5 µM
SMILES: C=C(C)[C@@H]1CC[C@]2(C(=O)NCCCC(=O)NCCCCCC(=O)O)CC[C@]3(C)[C@H](CCC4[C@@]5(C)CC[C@H](O)C(C)(C)[C@@H]5CC[C@]43C)[C@@H]12 (stereo partly drawn)

SMILES: C=C(C)[C@@H]1CC[C@]2(C(=O)NCCCCC(=O)O)CC[C@]3(C)[C@H](CC[C@@H]4[C@@]5(C)CC[C@H](O)C(C)(C)[C@@H]5CC[C@]43C)[C@@H]12
inhibition at 1 µM (CCRF-CEM [6]): 46%

IC50 (CCRF-CEM [5]): 3 µM
SMILES: C=C(C)[C@@H]1CC[C@]2(C(=O)NCCCCCC(=O)NCCCC(=O)O)CC[C@]3(C)[C@H](CCC4[C@@]5(C)CC[C@H](O)C(C)(C)[C@@H]5CC[C@]43C)[C@@H]12 (stereo partly drawn)
